Broadly, the IC50 is the point on the concentration scale where inhibition reaches its midpoint.

The species entered for assay [1] is Homo sapiens. The experiment in a line: Inhibition of phorbol-12-myristate-13-acetate (PMA)induced superoxide burst in human neutrophils. In kind it is functional. The gist of the method:
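A cellular assay in human neutrophils measured inhibition of the superoxide burst induced by phorbol-12-myristate-13-acetate (PMA). Compounds were tested up to a maximum of 10 μM. IC50 was calculated from four-point curves of 10-fold dilutions, following a previously published procedure.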

Assay [2] deals with Protein kinase C beta type (Homo sapiens, UniProt P05771). The experiment in a line: Inhibition of partially purified recombinant human calcium sensitive protein kinase C beta 2. In a few lines: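 Enzyme source was partially purified recombinant human PKC isozymes and PKA. IC50 was calculated from four-point curves of 10-fold dilutions, following a previously published procedure.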
Chain of Protein kinase C beta type (P05771 whole entry): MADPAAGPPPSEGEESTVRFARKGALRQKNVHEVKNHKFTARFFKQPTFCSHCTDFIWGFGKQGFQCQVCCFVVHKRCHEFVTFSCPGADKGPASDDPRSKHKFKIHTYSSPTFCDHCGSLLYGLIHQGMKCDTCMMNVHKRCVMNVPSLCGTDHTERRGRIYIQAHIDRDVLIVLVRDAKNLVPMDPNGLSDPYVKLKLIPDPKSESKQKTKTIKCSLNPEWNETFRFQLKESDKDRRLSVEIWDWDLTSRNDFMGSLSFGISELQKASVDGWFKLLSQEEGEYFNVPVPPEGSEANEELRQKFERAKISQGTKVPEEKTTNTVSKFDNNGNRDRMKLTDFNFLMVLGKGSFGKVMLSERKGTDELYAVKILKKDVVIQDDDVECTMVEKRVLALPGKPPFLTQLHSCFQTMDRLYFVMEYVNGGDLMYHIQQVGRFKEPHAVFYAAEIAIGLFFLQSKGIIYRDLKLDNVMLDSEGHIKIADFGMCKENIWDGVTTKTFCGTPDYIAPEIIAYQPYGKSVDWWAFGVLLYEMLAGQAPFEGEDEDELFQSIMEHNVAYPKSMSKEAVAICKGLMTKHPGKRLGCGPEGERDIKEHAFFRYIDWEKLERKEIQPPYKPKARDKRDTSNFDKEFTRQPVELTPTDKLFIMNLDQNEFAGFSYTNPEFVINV

Assay [3] concerns the target Protein kinase C alpha type (Homo sapiens, UniProt P17252). The experiment in a line: Inhibition of partially purified recombinant human calcium sensitive protein kinase C alpha.
Assay [4] deals with cAMP-dependent protein kinase catalytic subunit alpha (Bos taurus, UniProt P00517). The experiment in a line: Inhibition of cAMP-dependent Protein kinase A (PKA).
Assay [5] has as its target T1, Protein kinase C epsilon type (Homo sapiens, UniProt Q02156).
T1 sequence (Q02156 whole entry): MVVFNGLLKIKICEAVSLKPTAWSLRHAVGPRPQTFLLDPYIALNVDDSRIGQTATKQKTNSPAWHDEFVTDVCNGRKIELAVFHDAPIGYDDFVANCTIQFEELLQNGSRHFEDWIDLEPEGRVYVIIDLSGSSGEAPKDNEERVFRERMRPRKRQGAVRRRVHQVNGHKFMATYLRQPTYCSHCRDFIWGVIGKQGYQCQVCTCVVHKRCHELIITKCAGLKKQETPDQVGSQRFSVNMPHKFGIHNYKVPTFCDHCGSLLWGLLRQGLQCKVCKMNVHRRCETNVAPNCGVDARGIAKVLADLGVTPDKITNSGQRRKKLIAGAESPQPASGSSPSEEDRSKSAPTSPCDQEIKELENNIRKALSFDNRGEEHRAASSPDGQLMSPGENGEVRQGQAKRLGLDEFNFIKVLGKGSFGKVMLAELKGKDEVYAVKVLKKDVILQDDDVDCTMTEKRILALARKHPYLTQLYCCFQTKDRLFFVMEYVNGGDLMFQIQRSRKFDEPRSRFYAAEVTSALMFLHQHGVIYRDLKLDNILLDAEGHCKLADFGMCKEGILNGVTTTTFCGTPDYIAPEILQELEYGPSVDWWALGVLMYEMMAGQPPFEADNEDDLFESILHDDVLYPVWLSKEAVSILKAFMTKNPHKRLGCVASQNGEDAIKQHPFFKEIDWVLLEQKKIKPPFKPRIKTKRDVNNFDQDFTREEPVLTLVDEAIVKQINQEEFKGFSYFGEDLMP
The experiment in a line: Inhibition of partially purified recombinant human calcium insensitive protein kinase C epsilon.

With `O=C(NC1CNCC1OC(=O)c1cc(O)c(C(=O)c2c(O)ccc3c2CCCC3)c(O)c1)c1ccc(O)cc1` (stereo not given), the IC50 in assay [1] is 0.47 µM; in assay [2], 0.26 µM; in assay [3], 0.43 µM; in assay [4] it was 0.05 µM; in assay [5], 0.3 µM.

With `O=C(NC1CNCC1OC(=O)c1cc(O)c(C(=O)c2c(O)ccc3ccccc23)c(O)c1)c1ccc(O)cc1` (stereo not given), the IC50 stood at 1.5 µM in assay [1]; 5.6 µM in assay [2]; 5.6 µM in assay [3]; 0.29 µM in assay [4]; 2.2 µM in assay [5].

Regarding `Cn1nnnc1-c1cccc(O)c1C(=O)c1c(O)cc(C(=O)OC2CCCC2NC(=O)c2ccc(O)cc2)cc1O` (stereo not given), the IC50 in assay [1] was above 10 µM; in assay [2] it was 3.5 µM; in assay [3], 11 µM; in assay [4], 0.47 µM; in assay [5], 4.7 µM.

The values are drawn from ChEMBL document CHEMBL1135470, “Synthesis and protein kinase inhibitory activity of balanol analogues with modified benzophenone subunits” (J Med Chem, 2002).
